Source: ChEMBL document CHEMBL1155469, “Peptide nucleic acids conjugated to short basic peptides show improved pharmacokinetics and antisense activity in adipose tissue” (J Med Chem, 2010)
Blank lines part the entries; values can stand above or below the compound they belong to. Active and inactive are the calls of the source. The calls are words filed in the database; no cut-off is given here.

Columns and labels:
BCL1 = assay: Inhibition of PTEN expression in mouse BCL1 cells after 62 hrs by Western blotting; assay type: functional, cell-based; conditions: BCL1, 62 h
In short: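 BCL1 cells were grown in DMEM with 10% FBS at 37 °C, 5% CO2. Compound was delivered to 2×10^6 cells by electroporation (200 V, 1000 uF, 13 ohms), and cells were harvested 62 h later. Western blot of RIPA lysates used rabbit anti-PTEN and anti-CD40 (1:1000) with HRP secondary and ECL detection. PTEN was normalized to CD40. n=3, mean ± SD.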

Mus musculus [1] = assay: Inhibition of PTEN expression in Balb/C mouse white adipose tissue assessed as reduction of full length transcript at 10 to 40 mg/kg, ip administered thrice a week for 2 weeks measured 48 hrs after last dose […]; assay type: functional, organism-based
Mus musculus [2] = assay: Toxicity in Balb/C mouse assessed as change in serum bilirubin levels at 10 to 40 mg/kg, ip administered thrice a week for 2 weeks measured 48 hrs after last dose; assay type: organism-based; parameters: dose 10-40 mg/kg, route intraperitoneal; conditions: in vivo
In short: (§1)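 Male Balb/c mice, 6–8 wk, n=4/group, received compound i.p. in PBS (10 ul/g) 3x/wk for 2 wk. Body weight was monitored throughout. At 48 h after the last dose, mice were anesthetized with isoflurane and bled by cardiac puncture. Serum AST, ALT, BUN, bilirubin, glucose and triglycerides were compared with the saline group. ALT rise below 2x normal was counted as absent.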

Mus musculus [3] = assay: Inhibition of PTEN expression in Balb/C mouse kidney at 10 to 40 mg/kg, ip administered thrice a week for 2 weeks measured 48 hrs after last dose
Mus musculus [4] = assay: Toxicity in Balb/C mouse assessed as change in serum triglyceride levels at 10 to 40 mg/kg, ip administered thrice a week for 2 weeks measured 48 hrs after last dose; assay type: organism-based; parameters: dose 10-40 mg/kg, route intraperitoneal; conditions: in vivo; in short: as §1
Mus musculus [5] = assay: Toxicity in Balb/C mouse assessed as change in serum ALT levels at 10 to 40 mg/kg, ip administered thrice a week for 2 weeks measured 48 hrs after last dose; assay type: organism-based; parameters: dose 10-40 mg/kg, route intraperitoneal; conditions: in vivo; in short: as §1
Mus musculus [6] = assay: Inhibition of PTEN expression in Balb/C mouse white adipose tissue assessed as upregulation of isoform lacking exon at 10 to 40 mg/kg, ip administered thrice a week for 2 weeks measured 48 hrs after last dose […]; assay type: functional, organism-based
Mus musculus [7] = assay: Toxicity in Balb/C mouse assessed as change in serum AST levels at 10 to 40 mg/kg, ip administered thrice a week for 2 weeks measured 48 hrs after last dose; assay type: organism-based; parameters: dose 10-40 mg/kg, route intraperitoneal; conditions: in vivo; in short: as §1
Mus musculus [8] = assay: Toxicity in Balb/C mouse assessed as change in blood urea nitrogen levels at 10 to 40 mg/kg, ip administered thrice a week for 2 weeks measured 48 hrs after last dose; assay type: organism-based; parameters: dose 10-40 mg/kg, route intraperitoneal; conditions: in vivo; in short: as §1
Mus musculus [9] = assay: Inhibition of PTEN expression in Balb/C mouse liver at 10 to 40 mg/kg, ip administered thrice a week for 2 weeks measured 48 hrs after last dose by Western blot analysis; assay type: functional, organism-based
In short: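 Male Balb/c mice, 6–8 wk, n=4/group, dosed i.p. in PBS 3x/wk for 2 wk and killed 48 h after the last dose. Tissue was homogenized in RIPA buffer with protease inhibitors, and protein was measured by Lowry assay. Lysates were run on 10% PAGE and blotted to PVDF. Blots were probed with rabbit anti-PTEN (1:1000) and HRP anti-rabbit (1:2500), with ECL detection.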

Mus musculus [10] = assay: Toxicity in Balb/C mouse assessed as change in body weight at 10 to 40 mg/kg, ip administered thrice a week for 2 weeks measured 48 hrs after last dose; assay type: organism-based; parameters: dose 10-40 mg/kg, route intraperitoneal; conditions: in vivo; in short: as §1
Mus musculus [11] = assay: Toxicity in Balb/C mouse assessed as change in serum glucose levels at 10 to 40 mg/kg, ip administered thrice a week for 2 weeks measured 48 hrs after last dose; assay type: organism-based; parameters: dose 10-40 mg/kg, route intraperitoneal; conditions: in vivo; in short: as §1
Mus musculus [12] = assay: Toxicity in Balb/C mouse assessed as increase in spleen weight at 40 mg/kg, ip administered thrice a week for 2 weeks measured 48 hrs after last dose; assay type: organism-based; parameters: dose 40 mg/kg, route intraperitoneal; conditions: in vivo
In short: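 Male Balb/c mice, 6–8 wk, n=4/group, were dosed i.p. in PBS 3x/wk for 2 wk at 40 mg/kg. They were killed by cervical dislocation 48 h after the last dose. Spleen weight was taken at necropsy and compared with the saline-treated group.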

SMILES: Cc1cn(CC(=O)N(CCNC(=O)CN(CCNC(=O)CN(CCNC(=O)CN(CCNC(=O)CN(CCNC(=O)CN(CCNC(=O)CN(CCNC(=O)CN(CCNC(=O)CN(CCNC(=O)CN(CCNC(=O)CN(CCNC(=O)CN(CCNC(=O)[C@H](CCCCN)N(CCNC(=O)[C@H](CCCCN)NC(=O)[C@H](CCCCN)NC(=O)[C@H](CCCCN)NC(=O)[C@H](CCCCN)NC(=O)[C@H](CCCCN)NC(=O)[C@H](CCCCN)NC(=O)[C@H](CCCCN)NC(=O)[C@@H](N)CCCCN)C(=O)Cn2cc(C)c(=O)[nH]c2=O)C(=O)Cn2ccc(N)nc2=O)C(=O)Cn2cc(C)c(=O)[nH]c2=O)C(=O)Cn2cnc3c(N)ncnc32)C(=O)Cn2cnc3c(N)ncnc32)C(=O)Cn2ccc(N)nc2=O)C(=O)Cn2ccc(N)nc2=O)C(=O)Cn2cnc3c(N)ncnc32)C(=O)Cn2ccc(N)nc2=O)C(=O)Cn2cnc3c(N)ncnc32)C(=O)Cn2cc(C)c(=O)[nH]c2=O)C(=O)Cn2ccc(N)nc2=O)CC(=O)NCCN(CC(=O)NCCN(CC(=O)NCCN(CC(=O)N[C@@H](CCCCN)C(N)=O)C(=O)Cn2cnc3c(N)ncnc32)C(=O)Cn2cnc3c(=O)[nH]c(N)nc32)C(=O)Cn2ccc(N)nc2=O)c(=O)[nH]c1=O
- Activity (Mus musculus [1]): inactive
- Activity (Mus musculus [2]): Non-toxic
- inhibition (Mus musculus [3]): inactive
- Activity (Mus musculus [4]): Non-toxic
- Activity (Mus musculus [5]): Non-toxic
- Activity (Mus musculus [6]): inactive
- Activity (Mus musculus [7]): Non-toxic
- Activity (Mus musculus [8]): Non-toxic
- inhibition (Mus musculus [9]): inactive
- Activity (Mus musculus [10]): Non-toxic
- Activity (Mus musculus [11]): Non-toxic
- Activity (Mus musculus [12]): 145%

SMILES: Cc1cn(CC(=O)N(CCN)CC(=O)NCCN(CC(=O)NCCN(CC(=O)NCCN(CC(=O)NCCN(CC(=O)NCCN(CC(=O)NCCN(CC(=O)NCCN(CC(=O)NCCN(CC(=O)NCCN(CC(=O)NCCN(CC(=O)NCCN(CC(=O)NCCN(CC(=O)NCCN(CC(=O)NCCN(CC(=O)N[C@@H](CCCCN)C(N)=O)C(=O)Cn2cnc3c(=O)[nH]c(N)nc32)C(=O)Cn2cnc3c(N)ncnc32)C(=O)Cn2cnc3c(N)ncnc32)C(=O)Cn2cnc3c(N)ncnc32)C(=O)Cn2cnc3c(=O)[nH]c(N)nc32)C(=O)Cn2cnc3c(N)ncnc32)C(=O)Cn2cnc3c(=O)[nH]c(N)nc32)C(=O)Cn2cnc3c(N)ncnc32)C(=O)Cn2cc(C)c(=O)[nH]c2=O)C(=O)Cn2ccc(N)nc2=O)C(=O)Cn2ccc(N)nc2=O)C(=O)Cn2cnc3c(N)ncnc32)C(=O)Cn2ccc(N)nc2=O)C(=O)Cn2cc(C)c(=O)[nH]c2=O)c(=O)[nH]c1=O
- IC50 (BCL1): 3000 nM

SMILES: COCCO[C@@H]1[C@H](OP(=O)(S)OC[C@H]2O[C@@H](n3cc(C)c(=O)[nH]c3=O)C[C@@H]2OP(=O)(S)OC[C@H]2O[C@@H](n3cnc4c(N)ncnc43)[C@H](OCCOC)[C@@H]2OP(=O)(S)OC[C@H]2O[C@@H](n3cnc4c(=O)[nH]c(N)nc43)[C@H](OCCOC)[C@@H]2OP(=O)(S)OC[C@H]2O[C@@H](n3cnc4c(N)ncnc43)[C@H](OCCOC)[C@@H]2OP(=O)(S)OC[C@H]2O[C@@H](n3cnc4c(=O)[nH]c(N)nc43)[C@H](OCCOC)[C@@H]2OP(=O)(S)OC[C@H]2O[C@@H](n3cnc4c(N)ncnc43)[C@H](OCCOC)[C@@H]2OP(=O)(S)OC[C@H]2O[C@@H](n3cnc4c(N)ncnc43)[C@H](OCCOC)[C@@H]2OP(=O)(S)OC[C@H]2O[C@@H](n3cnc4c(N)ncnc43)[C@H](OCCOC)[C@@H]2OP(=O)(S)OC[C@H]2O[C@@H](n3cnc4c(=O)[nH]c(N)nc43)[C@H](OCCOC)[C@@H]2O)[C@@H](COP(=O)(S)O[C@H]2[C@@H](OCCOC)[C@H](n3ccc(N)nc3=O)O[C@@H]2COP(=O)(S)O[C@H]2[C@@H](OCCOC)[C@H](n3cnc4c(N)ncnc43)O[C@@H]2COP(=O)(S)O[C@H]2[C@@H](OCCOC)[C@H](n3ccc(N)nc3=O)O[C@@H]2COP(=O)(S)O[C@H]2C[C@H](n3cc(C)c(=O)[nH]c3=O)O[C@@H]2COP(=O)(S)O[C@H]2C[C@H](n3cc(C)c(=O)[nH]c3=O)O[C@@H]2COP(=O)(S)O[C@H]2C[C@H](n3cc(C)c(=O)[nH]c3=O)O[C@@H]2COP(=O)(S)O[C@H]2[C@@H](OCCOC)[C@H](n3cnc4c(=O)[nH]c(N)nc43)O[C@@H]2COP(=O)(S)O[C@H]2[C@@H](OCCOC)[C@H](n3cnc4c(N)ncnc43)O[C@@H]2COP(=O)(S)O[C@H]2C[C@H](n3cc(C)c(=O)[nH]c3=O)O[C@@H]2COP(=O)(S)O[C@H]2[C@@H](OCCOC)[C@H](n3cnc4c(N)ncnc43)O[C@@H]2CO)O[C@H]1n1ccc(N)nc1=O (some centres not stated)
- IC50 (BCL1): 2200 nM

Now from value to compound:

- IC50 (BCL1): 2400 nM
SMILES: Cc1cn(CC(=O)N(CCNC(=O)CN(CCNC(=O)CN(CCNC(=O)CN(CCNC(=O)CN(CCN)C(=O)Cn2cnc3c(N)ncnc32)C(=O)Cn2cnc3c(=O)[nH]c(N)nc32)C(=O)Cn2cc(C)c(=O)[nH]c2=O)C(=O)Cn2cc(C)c(=O)[nH]c2=O)CC(=O)NCCN(CC(=O)NCCN(CC(=O)NCCN(CC(=O)NCCN(CC(=O)NCCN(CC(=O)NCCN(CC(=O)NCCN(CC(=O)NCCN(CC(=O)NCCN(CC(=O)NCCN(CC(=O)N[C@@H](CCCCN)C(N)=O)C(=O)Cn2cnc3c(N)ncnc32)C(=O)Cn2cnc3c(=O)[nH]c(N)nc32)C(=O)Cn2cnc3c(N)ncnc32)C(=O)Cn2cnc3c(=O)[nH]c(N)nc32)C(=O)Cn2cnc3c(N)ncnc32)C(=O)Cn2cc(C)c(=O)[nH]c2=O)C(=O)Cn2ccc(N)nc2=O)C(=O)Cn2ccc(N)nc2=O)C(=O)Cn2cnc3c(N)ncnc32)C(=O)Cn2ccc(N)nc2=O)c(=O)[nH]c1=O

- IC50 (BCL1): 3200 nM
SMILES: Cc1cn(CC(=O)N(CCNC(=O)CN(CCNC(=O)CN(CCNC(=O)CN(CCNC(=O)CN(CCNC(=O)CN(CCNC(=O)CN(CCN)C(=O)Cn2cnc3c(N)ncnc32)C(=O)Cn2cc(C)c(=O)[nH]c2=O)C(=O)Cn2cnc3c(N)ncnc32)C(=O)Cn2cnc3c(=O)[nH]c(N)nc32)C(=O)Cn2cc(C)c(=O)[nH]c2=O)C(=O)Cn2cc(C)c(=O)[nH]c2=O)CC(=O)NCCN(CC(=O)NCCN(CC(=O)NCCN(CC(=O)NCCN(CC(=O)NCCN(CC(=O)NCCN(CC(=O)NCCN(CC(=O)NCCN(CC(=O)N[C@@H](CCCCN)C(N)=O)C(=O)Cn2cnc3c(N)ncnc32)C(=O)Cn2cnc3c(=O)[nH]c(N)nc32)C(=O)Cn2cnc3c(N)ncnc32)C(=O)Cn2cc(C)c(=O)[nH]c2=O)C(=O)Cn2ccc(N)nc2=O)C(=O)Cn2ccc(N)nc2=O)C(=O)Cn2cnc3c(N)ncnc32)C(=O)Cn2ccc(N)nc2=O)c(=O)[nH]c1=O

- IC50 (BCL1): 1000 nM
SMILES: Cc1cn(CC(=O)N(CCNC(=O)CN(CCN)C(=O)Cn2ccc(N)nc2=O)CC(=O)NCCN(CC(=O)NCCN(CC(=O)NCCN(CC(=O)NCCN(CC(=O)NCCN(CC(=O)NCCN(CC(=O)NCCN(CC(=O)NCCN(CC(=O)NCCN(CC(=O)NCCN(CC(=O)NCCN(CC(=O)NCCN(CC(=O)NCCN(CC(=O)N[C@@H](CCCCN)C(N)=O)C(=O)Cn2cnc3c(N)ncnc32)C(=O)Cn2ccc(N)nc2=O)C(=O)Cn2cnc3c(N)ncnc32)C(=O)Cn2cc(C)c(=O)[nH]c2=O)C(=O)Cn2ccc(N)nc2=O)C(=O)Cn2cc(C)c(=O)[nH]c2=O)C(=O)Cn2cnc3c(N)ncnc32)C(=O)Cn2ccc(N)nc2=O)C(=O)Cn2cnc3c(N)ncnc32)C(=O)Cn2ccc(N)nc2=O)C(=O)Cn2cnc3c(=O)[nH]c(N)nc32)C(=O)Cn2cnc3c(N)ncnc32)C(=O)Cn2ccc(N)nc2=O)c(=O)[nH]c1=O
